In brackets after ≈: the same amount, converted by molar mass.
Legend:
[1] = tested on: Candida albicans; assay: Antifungal activity against Candida albicans ATCC 10231 incubated for 48 hrs by modified CLSI M27-A3 protocol based method; format: functional; settings: ATCC 10231, 48 h, read-out: MIC100
Outline: (§1)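 For C. albicans ATCC 10231, C. krusei ATCC 6258 and C. parapsilosis ATCC 22019, MIC-0 was read, meaning complete growth inhibition. For azole controls, MIC-2 (50% growth inhibition) was reported instead. Caspofungin and voriconazole were tested here; other controls came from earlier work.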

[2] = tested on: Candida albicans; assay: Antifungal activity against Candida albicans ATCC 64124 incubated for 48 hrs by modified CLSI M27-A3 protocol based method; format: functional; settings: ATCC 64124, 48 h
[3] = tested on: Candida albicans; assay: Antifungal activity against ITC and FLC-susceptible Candida albicans ATCC MYA-2876 incubated for 48 hrs by modified CLSI M27-A3 protocol based method; format: functional; settings: ATCC MYA-2876, 48 h
Outline: (§2)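 Because these Candida strains show trailing growth, MIC-2 was read, meaning 50% growth inhibition. Caspofungin and voriconazole were tested here; other controls came from earlier work.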

[4] = tested on: Candida albicans; assay: Antifungal activity against ITC and FLC-resistant Candida albicans ATCC MYA-90819 incubated for 48 hrs by modified CLSI M27-A3 protocol based method; format: functional; settings: ATCC MYA-90819, 48 h
[5] = tested on: Candida albicans; assay: Antifungal activity against ITC and FLC-susceptible Candida albicans ATCC MYA-2310 incubated for 48 hrs by modified CLSI M27-A3 protocol based method; format: functional; settings: ATCC MYA-2310, 48 h
[6] = tested on: Candida albicans; assay: Antifungal activity against ITC and FLC-resistant Candida albicans ATCC 1237 incubated for 48 hrs by modified CLSI M27-A3 protocol based method; format: functional; settings: ATCC 1237, 48 h; outline: as §2
[7] = tested on: Nakaseomyces glabratus; assay: Antifungal activity against Candida glabrata ATCC 2001 incubated for 48 hrs by modified CLSI M27-A3 protocol based method; format: functional; settings: ATCC 2001, 48 h
[8] = tested on: Candida parapsilosis; assay: Antifungal activity against Candida parapsilosis ATCC 22019 incubated for 48 hrs by modified CLSI M27-A3 protocol based method; format: functional; settings: Lodderomyces parapsilosis, ATCC 22019, 48 h; read-out: MIC100; outline: as §1
[9] = tested on: Aspergillus nidulans; assay: Antifungal activity against Aspergillus nidulans ATCC 38163 incubated for 48 hrs by CLSI M38-A2 protocol based method; format: functional; settings: ATCC 38163, 48 h, read-out: MIC100
[10] = tested on: Aspergillus terreus; assay: Antifungal activity against Aspergillus terreus ATCC MYA-3633 incubated for 48 hrs by CLSI M38-A2 protocol based method; format: functional; settings: ATCC MYA-3633, 48 h, read-out: MIC100
[11] = Hemolytic activity in mouse erythrocytes assessed as hemolysis level at 3.9 ug/ml incubated for 1 hr at 37 degC; format: ADME, cell-based, Erythrocyte; settings: read-out: Activity
Outline: (§3)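 Mouse erythrocytes incubated 1 h at 37 °C with test agents over 1.95 to 125 µg/mL. Percent lysis is read for each concentration.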

[12] = Hemolytic activity in mouse erythrocytes assessed as hemolysis level at 7.8 ug/ml incubated for 1 hr at 37 degC; format: ADME, cell-based, Erythrocyte; settings: read-out: Activity; outline: as §3
[13] = Hemolytic activity in mouse erythrocytes assessed as hemolysis level at 31.3 ug/ml incubated for 1 hr at 37 degC; format: ADME, cell-based, Erythrocyte; settings: read-out: Activity; outline: as §3
[14] = Hemolytic activity in mouse erythrocytes assessed as hemolysis level at 125 ug/ml incubated for 1 hr at 37 degC; format: ADME, cell-based, Erythrocyte; settings: read-out: Activity; outline: as §3
[15] = Selectivity index, ratio of EC50 for toxicity in human A549 cells to MIC100 for antifungal activity against Candida albicans ATCC 10231; format: cell-based; settings: read-out: Selectivity Index
Outline: (§4)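 Selectivity index is the EC50 against the mammalian line (A549 or BEAS-2B) divided by the MIC against the given fungal strain.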

[16] = Selectivity index, ratio of EC50 for toxicity in human BEAS2B cells to MIC50 for antifungal activity against Candida albicans ATCC 64124; format: cell-based; settings: BEAS-2B cells, read-out: Selectivity Index; outline: as §4
[17] = Selectivity index, ratio of EC50 for toxicity in human BEAS2B cells to MIC100 for antifungal activity against Candida albicans ATCC 10231; format: cell-based; settings: BEAS-2B cells, read-out: Selectivity Index; outline: as §4
[18] = Selectivity index, ratio of EC50 for toxicity in human A549 cells to MIC50 for antifungal activity against Candida albicans ATCC 64124; format: cell-based; settings: read-out: Selectivity Index; outline: as §4
[19] = Selectivity index, ratio of EC50 for toxicity in human A549 cells to MIC50 for antifungal activity against ITC and FLC-susceptible Candida albicans ATCC MYA-2876; format: cell-based; settings: read-out: Selectivity Index; outline: as §4
[20] = Selectivity index, ratio of EC50 for toxicity in human A549 cells to MIC50 for antifungal activity against ITC and FLC-resistant Candida albicans ATCC MYA-90819; format: cell-based; settings: read-out: Selectivity Index; outline: as §4
[21] = Selectivity index, ratio of EC50 for toxicity in human BEAS2B cells to MIC50 for antifungal activity against ITC and FLC-resistant Candida albicans ATCC MYA-90819; format: cell-based; settings: BEAS-2B cells, read-out: Selectivity Index
Outline: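 Ratio of the compound's EC50 against BEAS-2B cells to its MIC against the named C. albicans strain. […] For C. albicans strains other than ATCC 10231, trailing growth meant MIC-2 was taken, meaning 50% growth inhibition.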

[22] = Selectivity index, ratio of EC50 for toxicity in human A549 cells to MIC50 for antifungal activity against ITC and FLC-susceptible Candida albicans ATCC MYA-2310; format: cell-based; settings: read-out: Selectivity Index; outline: as §4
[23] = Selectivity index, ratio of EC50 for toxicity in human A549 cells to MIC50 for antifungal activity against ITC and FLC-resistant Candida albicans ATCC 1237; format: cell-based; settings: read-out: Selectivity Index; outline: as §4
[24] = Selectivity index, ratio of EC50 for toxicity in human BEAS2B cells to MIC50 for antifungal activity against ITC and FLC-resistant Candida albicans ATCC 1237; format: cell-based; settings: BEAS-2B cells, read-out: Selectivity Index; outline: as §4
[25] = Selectivity index, ratio of EC50 for toxicity in human A549 cells to MIC50 for antifungal activity against ITC and FLC-resistant Candida albicans ATCC MYA-1003; format: cell-based; settings: read-out: Selectivity Index; outline: as §4
[26] = Selectivity index, ratio of EC50 for toxicity in human BEAS2B cells to MIC50 for antifungal activity against ITC and FLC-resistant Candida albicans ATCC MYA-1003; format: cell-based; settings: BEAS-2B cells, read-out: Selectivity Index; outline: as §4
[27] = Selectivity index, ratio of EC50 for toxicity in human BEAS2B cells to MIC50 for antifungal activity against Candida glabrata ATCC 2001; format: cell-based; settings: BEAS-2B cells, read-out: Selectivity Index; outline: as §4
[28] = Selectivity index, ratio of […] for toxicity in human A549 cells to MIC50 for antifungal activity against Aspergillus flavus ATCC MYA-3631; format: cell-based; settings: read-out: Selectivity Index
[29] = Selectivity index, ratio of […] for toxicity in human BEAS2B cells to MIC50 for antifungal activity against Aspergillus flavus ATCC MYA-3631; format: cell-based; settings: BEAS-2B cells, read-out: Selectivity Index
[30] = Selectivity index, ratio of […] for toxicity in human A549 cells to MIC50 for antifungal activity against Aspergillus nidulans ATCC 38163; format: cell-based; settings: read-out: Selectivity Index
[31] = Selectivity index, ratio of […] for toxicity in human BEAS2B cells to MIC50 for antifungal activity against Aspergillus terreus ATCC MYA-3633; format: cell-based; settings: BEAS-2B cells, read-out: Selectivity Index
[32] = Selectivity index, ratio of EC50 for toxicity in human A549 cells to MIC50 for antifungal activity against Candida krusei ATCC 6258

| SMILES | MIC [1] | MIC50 [2] | MIC50 [3] | MIC50 [4] | MIC50 [5] | MIC50 [6] | MIC50 [7] | MIC [8] | MIC [9] | MIC [10] | hemolysis at 1 h, 3.9 ug/ml [11] | hemolysis at 1 h, 7.8 ug/ml [12] | hemolysis at 1 h, 31.3 ug/ml [13] | hemolysis at 1 h, 125 ug/ml [14] | selectivity ratio [15] | selectivity ratio [16] | selectivity ratio [17] | selectivity ratio [18] | selectivity ratio [19] | selectivity ratio [20] | other results |
| --- | --- | --- | --- | --- | --- | --- | --- | --- | --- | --- | --- | --- | --- | --- | --- | --- | --- | --- | --- | --- | --- |
| CCCCCCC(O)(Cn1cncn1)c1ccc(F)cc1F (stereo not drawn) | 6.3 µM (≈ 1.95 µg/mL) | 25.2 µM (≈ 7.8 µg/mL) | 6.3 µM (≈ 1.95 µg/mL) | 6.3 µM (≈ 1.95 µg/mL) | 12.6 µM (≈ 3.9 µg/mL) | 6.3 µM (≈ 1.95 µg/mL) | 12.6 µM (≈ 3.9 µg/mL) | < 0.1 µM | 1.6 µM (≈ 0.495 µg/mL) | 25.2 µM (≈ 7.8 µg/mL) | 0% | 0% | 10.4% | 60.9% | 18 | 4 | 16 | 4 | 18 | 18 | selectivity ratio [21]: 16; selectivity ratio [22]: 9; selectivity ratio [23]: 18; selectivity ratio [24]: 16; selectivity ratio [25]: 18; selectivity ratio [26]: 16; selectivity ratio [27]: 8; selectivity ratio [28]: 2; selectivity ratio [29]: 2; selectivity ratio [30]: 73; selectivity ratio [31]: 4; selectivity ratio [32]: 292 |
| CCCCCCCCC(O)(Cn1cncn1)c1ccc(F)cc1F (stereo not drawn) | 5.8 µM (≈ 1.96 µg/mL) | 11.6 µM (≈ 3.91 µg/mL) | 5.8 µM (≈ 1.96 µg/mL) | 5.8 µM (≈ 1.96 µg/mL) | 5.8 µM (≈ 1.96 µg/mL) | 5.8 µM (≈ 1.96 µg/mL) | 5.8 µM (≈ 1.96 µg/mL) | ≤ 0.18 µM | 1.4 µM (≈ 0.472 µg/mL) | 23.1 µM (≈ 7.79 µg/mL) | 0% | 46.8% | 68.4% | 97.1% | 6 | 3 | 7 | 3 | 6 | 6 | selectivity ratio [21]: 7; selectivity ratio [22]: 6; selectivity ratio [23]: 6; selectivity ratio [24]: 7; selectivity ratio [25]: 6; selectivity ratio [26]: 7; selectivity ratio [27]: 7; selectivity ratio [28]: 0.4; selectivity ratio [29]: 0.4; selectivity ratio [30]: 25; selectivity ratio [31]: 2; selectivity ratio [32]: 50 |
| CCCCCCC(O)(Cn1cncn1)c1ccc(Cl)cc1 (stereo not drawn) | 6.3 µM (≈ 1.94 µg/mL) | 102 µM (≈ 31.3 µg/mL) | 25.3 µM (≈ 7.79 µg/mL) | 12.7 µM (≈ 3.91 µg/mL) | 102 µM (≈ 31.3 µg/mL) | 12.7 µM (≈ 3.91 µg/mL) | > 102 µM | > 102 µM | 12.7 µM (≈ 3.91 µg/mL) | 50.7 µM (≈ 15.6 µg/mL) | 0% | 0% | 9.5% | 102% | 19 | 1 | 16 | 1 | 5 | 10 | selectivity ratio [21]: 8; selectivity ratio [22]: 1; selectivity ratio [23]: 10; selectivity ratio [24]: 8; selectivity ratio [25]: 19; selectivity ratio [26]: 16; selectivity ratio [27]: 1; selectivity ratio [28]: 1; selectivity ratio [29]: 1; selectivity ratio [30]: 10; selectivity ratio [31]: 2; selectivity ratio [32]: 19 |
| CCCCCCC(O)(Cn1cncn1)c1ccccc1Cl (stereo not drawn) | 25.3 µM (≈ 7.79 µg/mL) | > 102 µM | 3.2 µM (≈ 0.985 µg/mL) | 6.3 µM (≈ 1.94 µg/mL) | 6.3 µM (≈ 1.94 µg/mL) | 3.2 µM (≈ 0.985 µg/mL) | 3.2 µM (≈ 0.985 µg/mL) | 0.39 µM (≈ 0.12 µg/mL) | 0.19 µM (≈ 0.0585 µg/mL) | 1.6 µM (≈ 0.493 µg/mL) | 0% | 0% | 0% | 92% | 4 | 1 | 4 | 1 | 32 | 16 | selectivity ratio [21]: 16; selectivity ratio [22]: 16; selectivity ratio [23]: 32; selectivity ratio [24]: 32; selectivity ratio [25]: 4; selectivity ratio [26]: 4; selectivity ratio [27]: 32; selectivity ratio [28]: 8 to 16; selectivity ratio [29]: 8 to 16; selectivity ratio [30]: 522; selectivity ratio [31]: 65; selectivity ratio [32]: 261 |

From ChEMBL document CHEMBL4265871, “Novel alkylated azoles as potent antifungals” (Eur J Med Chem, 2017)
